In ChEMBL document CHEMBL1148475, “Nonpeptide luteinizing hormone-releasing hormone antagonists derived from erythromycin A: design, synthesis, and biological activity of cladinose replacement analogues” (J Med Chem, 2004):

Key:
[1] = target: T1, Gonadotropin-releasing hormone receptor (Homo sapiens, UniProt P30968); assay: In vitro binding affinity was determined against human Luteinizing hormone-releasing hormone (LHRH) receptor cloned in CHO cells; format: cell-based
T1 sequence (P30968 whole entry): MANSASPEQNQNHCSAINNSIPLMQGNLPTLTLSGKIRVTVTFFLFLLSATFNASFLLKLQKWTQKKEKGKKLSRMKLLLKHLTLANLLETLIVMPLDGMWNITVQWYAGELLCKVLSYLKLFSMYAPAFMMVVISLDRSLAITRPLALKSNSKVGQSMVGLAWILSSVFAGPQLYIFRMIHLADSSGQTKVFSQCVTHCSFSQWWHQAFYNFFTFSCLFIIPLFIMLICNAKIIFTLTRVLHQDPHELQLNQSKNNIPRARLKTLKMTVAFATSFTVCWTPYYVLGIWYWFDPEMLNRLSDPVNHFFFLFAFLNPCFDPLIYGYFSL

[2] = target: T1, Gonadotropin-releasing hormone receptor; assay: In vitro binding affinity to human luteinizing hormone-releasing hormone (LHRH) receptor cloned in CHO cells; format: cell-based
[3] = target: T2, Gonadotropin-releasing hormone receptor (Rattus norvegicus, UniProt P30969); assay: In vitro binding affinity to rat luteinizing hormone-releasing hormone (LHRH) receptor cloned in CHO cells; format: cell-based
T2 sequence (P30969 whole entry): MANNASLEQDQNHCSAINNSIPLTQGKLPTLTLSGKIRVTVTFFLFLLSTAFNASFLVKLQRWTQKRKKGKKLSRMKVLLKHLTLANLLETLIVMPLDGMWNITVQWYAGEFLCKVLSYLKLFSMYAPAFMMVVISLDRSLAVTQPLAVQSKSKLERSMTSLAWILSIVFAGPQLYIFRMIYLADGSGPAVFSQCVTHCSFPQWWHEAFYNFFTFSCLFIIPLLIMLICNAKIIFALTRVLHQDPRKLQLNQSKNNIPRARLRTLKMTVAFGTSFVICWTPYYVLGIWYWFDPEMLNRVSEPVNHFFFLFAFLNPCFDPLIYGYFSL

[4] = target: Gonadotropin-releasing hormone receptor (Rattus norvegicus, UniProt P30969); assay: In vitro binding ability against Luteinizing hormone-releasing hormone release in rat pituitary cells; format: cell-based, Pituitary gland cell; details: read-out: pA2 (converted)
Summary of the method: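 Functional antagonism of LH release measured in cultured rat pituitary cells; potency expressed as pA2.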

Ki [1]	Ki [2]	Ki [3]	Kb [4]	Log Ki ([2]; cho)	Structure (SMILES)
200 nM	–	–	–	–	CC[C@H]1OC(=O)[C@H](C)[C@@H](OC(=O)N2CCOC2)[C@H](C)[C@@H](OC2O[C@H](C)C[C@H](N(C)C(C)C)[C@H]2O)[C@@](C)(OC)C[C@@H](C)C(=O)[C@H](C)[C@H]2N(CCc3ccc(Cl)cc3)C(=O)O[C@]12C (stereo partly drawn)
–	18.6 nM	2.88 nM	–	–	CC[C@H]1OC(=O)[C@H](C)[C@@H](OC(=O)N2C(=O)OC[C@@H]2C)[C@H](C)[C@@H](OC2O[C@H](C)C[C@H](N(C)C(C)C)[C@H]2O)[C@@](C)(OC)C[C@@H](C)C(=O)[C@H](C)[C@H]2N(CCc3ccc(Cl)cc3)C(=O)O[C@]12C (stereo partly drawn)
–	2040 nM	219 nM	–	–	CC[C@H]1OC(=O)[C@H](C)[C@@H](OC(=O)N2CCNC2=O)[C@H](C)[C@@H](OC2O[C@H](C)C[C@H](N(C)C(C)C)[C@H]2O)[C@@](C)(OC)C[C@@H](C)C(=O)[C@H](C)[C@H]2N(CCc3ccc(Cl)cc3)C(=O)O[C@]12C (stereo partly drawn)
–	5620 nM	427 nM	–	–	CC[C@H]1OC(=O)[C@H](C)[C@@H](OC(=O)N2CCOCC2)[C@H](C)[C@@H](OC2O[C@H](C)C[C@H](N(C)C(C)C)[C@H]2O)[C@@](C)(OC)C[C@@H](C)C(=O)[C@H](C)[C@H]2N(CCc3ccc(Cl)cc3)C(=O)O[C@]12C (stereo partly drawn)
–	66.1 nM	6.31 nM	–	–	CC[C@H]1COC(=O)N1C(=O)O[C@H]1[C@H](C)[C@@H](OC2O[C@H](C)C[C@H](N(C)C(C)C)[C@H]2O)[C@@](C)(OC)C[C@@H](C)C(=O)[C@H](C)[C@H]2N(CCc3ccc(Cl)cc3)C(=O)O[C@]2(C)[C@@H](CC)OC(=O)[C@@H]1C (stereo partly drawn)
–	22.4 nM	4.47 nM	–	–	CC[C@H]1OC(=O)[C@H](C)[C@@H](OC2C[C@@](C)(OC)[C@@H](O)[C@H](C)O2)[C@H](C)[C@@H](OC2O[C@H](C)C[C@H](N(C)C(C)C)[C@H]2O)[C@@](C)(OC)C[C@@H](C)C(=O)[C@H](C)[C@H]2N(CCc3ccc(Cl)cc3)C(=O)O[C@]12C (stereo partly drawn)
–	4680 nM	1230 nM	–	–	CC[C@H]1OC(=O)[C@H](C)[C@@H](OC(=O)N2CCN(C)C2=O)[C@H](C)[C@@H](OC2O[C@H](C)C[C@H](N(C)C(C)C)[C@H]2O)[C@@](C)(OC)C[C@@H](C)C(=O)[C@H](C)[C@H]2N(CCc3ccc(Cl)cc3)C(=O)O[C@]12C (stereo partly drawn)
–	15.1 nM	0.234 nM	1.78 nM	–	CC[C@H]1OC(=O)[C@H](C)[C@@H](OC(=O)N2C(=O)OC[C@@H]2C)[C@H](C)[C@@H](OC2O[C@H](C)C[C@H](N(C)C(C)C)[C@H]2O)[C@@](C)(OC)C[C@@H](C)C(=O)[C@H](C)[C@H]2N(CCc3ccc(Cl)c(Cl)c3)C(=O)O[C@]12C (stereo partly drawn)
–	5.62 nM	0.692 nM	0.135 nM	–	CC[C@H]1OC(=O)[C@H](C)[C@@H](OC(=O)N2C(=O)OC[C@@H]2C)[C@H](C)[C@@H](OC2O[C@H](C)C[C@H](N(C)C3CCCC3)[C@H]2O)[C@@](C)(OC)C[C@@H](C)C(=O)[C@H](C)[C@H]2N(CCc3ccc(Cl)c(Cl)c3)C(=O)O[C@]12C (stereo partly drawn)
–	38 nM	1.17 nM	–	–	CC[C@H]1OC(=O)[C@H](C)[C@@H](OC(=O)N2C(=O)OC[C@@H]2C)[C@H](C)[C@@H](OC2O[C@H](C)C[C@H](N(C)C3CCCC3)[C@H]2O)[C@@](C)(OC)C[C@@H](C)C(=O)[C@H](C)[C@H]2N(CCc3ccc(Cl)cc3)C(=O)O[C@]12C (stereo partly drawn)
–	2040 nM	141 nM	–	–	CC[C@H]1OC(=O)[C@H](C)[C@@H](OC(=O)CC(C)C)[C@H](C)[C@@H](OC2O[C@H](C)C[C@H](N(C)C(C)C)[C@H]2O)[C@@](C)(OC)C[C@@H](C)C(=O)[C@H](C)[C@H]2N(CCc3ccc(Cl)cc3)C(=O)O[C@]12C (stereo partly drawn)
–	49 nM	5.25 nM	–	–	CC[C@H]1OC(=O)[C@H](C)[C@@H](OC(=O)N2C(=O)OC[C@H]2C)[C@H](C)[C@@H](OC2O[C@H](C)C[C@H](N(C)C(C)C)[C@H]2O)[C@@](C)(OC)C[C@@H](C)C(=O)[C@H](C)[C@H]2N(CCc3ccc(Cl)cc3)C(=O)O[C@]12C (stereo partly drawn)
–	214 nM	14.1 nM	–	–	CC[C@H]1OC(=O)[C@H](C)[C@@H](OC(=O)C2CCOC2)[C@H](C)[C@@H](OC2O[C@H](C)C[C@H](N(C)C(C)C)[C@H]2O)[C@@](C)(OC)C[C@@H](C)C(=O)[C@H](C)[C@H]2N(CCc3ccc(Cl)cc3)C(=O)O[C@]12C (stereo partly drawn)
–	10000 nM	2510 nM	–	–	CC[C@H]1OC(=O)[C@H](C)[C@@H](O)[C@H](C)[C@@H](OC2O[C@H](C)C[C@H](N(C)C(C)C)[C@H]2O)[C@@](C)(OC)C[C@@H](C)C(=O)[C@H](C)[C@H]2N(CCc3ccc(Cl)cc3)C(=O)O[C@]12C (stereo partly drawn)
–	1.86 nM	0.676 nM	1.74 nM	–	CC[C@H]1OC(=O)[C@H](C)[C@@H](OC(=O)N2C(=O)OC[C@@H]2C)[C@H](C)[C@@H](O[C@@H]2O[C@H](C)C[C@H](N(C)CC3CC3)[C@H]2O)[C@@](C)(OC)C[C@@H](C)C(=O)[C@H](C)[C@H]2N(CCc3ccc(Cl)c(Cl)c3)C(=O)O[C@]12C
–	275 nM	692 nM	–	–	CC[C@H]1OC(=O)[C@H](C)[C@@H](OC(=O)N2C(=O)OC[C@H]2CC(C)C)[C@H](C)[C@@H](OC2O[C@H](C)C[C@H](N(C)C(C)C)[C@H]2O)[C@@](C)(OC)C[C@@H](C)C(=O)[C@H](C)[C@H]2N(CCc3ccc(Cl)cc3)C(=O)O[C@]12C (stereo partly drawn)
–	0.331 nM	0.107 nM	0.479 nM	–	CC[C@H]1OC(=O)[C@H](C)[C@@H](OC(=O)N2C(=O)OC[C@@H]2C)[C@H](C)[C@@H](OC2O[C@H](C)C[C@H](N(C)CC3CC3)[C@H]2O)[C@@](C)(OC)C[C@@H](C)C(=O)[C@H](C)[C@H]2N(CCc3ccc(F)c(Cl)c3)C(=O)O[C@]12C (stereo partly drawn)
–	79.4 nM	8.91 nM	–	–	CC[C@H]1OC(=O)[C@H](C)[C@@H](OC(=O)N2C(=O)OCC2(C)C)[C@H](C)[C@@H](OC2O[C@H](C)C[C@H](N(C)C(C)C)[C@H]2O)[C@@](C)(OC)C[C@@H](C)C(=O)[C@H](C)[C@H]2N(CCc3ccc(Cl)cc3)C(=O)O[C@]12C (stereo partly drawn)
–	1620 nM	112 nM	–	–	CC[C@H]1OC(=O)[C@H](C)[C@@H](OC(=O)N2CCCC2)[C@H](C)[C@@H](OC2O[C@H](C)C[C@H](N(C)C(C)C)[C@H]2O)[C@@](C)(OC)C[C@@H](C)C(=O)[C@H](C)[C@H]2N(CCc3ccc(Cl)cc3)C(=O)O[C@]12C (stereo partly drawn)
–	562 nM	18.2 nM	–	–	CCC1CN(C(=O)O[C@H]2[C@H](C)[C@@H](OC3O[C@H](C)C[C@H](N(C)C(C)C)[C@H]3O)[C@@](C)(OC)C[C@@H](C)C(=O)[C@H](C)[C@H]3N(CCc4ccc(Cl)cc4)C(=O)O[C@]3(C)[C@@H](CC)OC(=O)[C@@H]2C)C(=O)O1 (stereo partly drawn)
–	–	2.88 nM	–	< -7	CC[C@H]1OC(=O)[C@H](C)[C@@H](OC(=O)N2C(=O)O[C@H](C)[C@@H]2C)[C@H](C)[C@@H](OC2O[C@H](C)C[C@H](N(C)C(C)C)[C@H]2O)[C@@](C)(OC)C[C@@H](C)C(=O)[C@H](C)[C@H]2N(CCc3ccc(Cl)cc3)C(=O)O[C@]12C (stereo partly drawn)
–	115 nM	2.14 nM	–	–	CC[C@H]1OC(=O)[C@H](C)[C@@H](OC(=O)N2CCOC2=O)[C@H](C)[C@@H](OC2O[C@H](C)C[C@H](N(C)C(C)C)[C@H]2O)[C@@](C)(OC)C[C@@H](C)C(=O)[C@H](C)[C@H]2N(CCc3ccc(Cl)cc3)C(=O)O[C@]12C (stereo partly drawn)
–	36.3 nM	7.94 nM	–	–	CC[C@H]1OC(=O)[C@H](C)[C@@H](OC(=O)N2CC(C)OC2=O)[C@H](C)[C@@H](OC2O[C@H](C)C[C@H](N(C)C(C)C)[C@H]2O)[C@@](C)(OC)C[C@@H](C)C(=O)[C@H](C)[C@H]2N(CCc3ccc(Cl)cc3)C(=O)O[C@]12C (stereo partly drawn)
–	631 nM	50.1 nM	–	–	CC[C@H]1OC(=O)[C@H](C)[C@@H](OC(=O)C2CCCC2)[C@H](C)[C@@H](OC2O[C@H](C)C[C@H](N(C)C(C)C)[C@H]2O)[C@@](C)(OC)C[C@@H](C)C(=O)[C@H](C)[C@H]2N(CCc3ccc(Cl)cc3)C(=O)O[C@]12C (stereo partly drawn)
–	794 nM	120 nM	–	–	CC[C@H]1OC(=O)[C@H](C)[C@@H](OC(=O)N2CCOC2C)[C@H](C)[C@@H](OC2O[C@H](C)C[C@H](N(C)C(C)C)[C@H]2O)[C@@](C)(OC)C[C@@H](C)C(=O)[C@H](C)[C@H]2N(CCc3ccc(Cl)cc3)C(=O)O[C@]12C (stereo partly drawn)
